Test results from ChEMBL document CHEMBL1135836, “Cyclodextrin-derived host molecules as reversal agents for the neuromuscular blocker rocuronium bromide: synthesis and structure-activity relationships” (J Med Chem, 2002).

Experiments:
Format in all cases: functional
Cavia porcellus [1] = assay: In vivo reversal activity versus ~90% block by rocuronium in guinea pig
Method in brief: (§1)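 Male Dunkin-Hartley guinea pigs (600-900 g), anaesthetized ip with pentobarbitone 10 mg/kg plus urethane 1000 mg/kg, tracheotomized and ventilated. Continuous iv rocuronium infusion (~10 nmol kg-1 min-1) was raised to a steady 85-90% block. Increasing iv doses of agent were given cumulatively. ED50 = 50% recovery versus preblock twitch, by regression. Mean ± SEM of at least two experiments, or one.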

Cavia porcellus [2] = assay: In vivo reversal activity versus ~90% block by rocuronium in guinea pig, expressed as % of maximum reversal at 0.5 umol/kg conc.; method in brief: as §1
Mus musculus [3] = organism: Mus musculus; assay: In vitro reversal activity versus ~90% block by rocuronium in isolated mouse hemidiaphragm, expressed as % of maximum reversal at 3.6 uM conc.
Mus musculus [4] = organism: Mus musculus; assay: In vitro reversal activity versus ~90% block by rocuronium in isolated mouse hemidiaphragm, expressed as effective conc.
Mus musculus [5] = organism: Mus musculus; assay: In vitro reversal activity versus ~90% block by rocuronium in isolated mouse hemidiaphragm, expressed as % of maximum reversal at 5.4 uM conc.
Cavia porcellus [6] = assay: In vivo reversal activity versus ~90% block by rocuronium in guinea pig, expressed as % of maximum reversal at 0.3 umol/kg conc.; method in brief: as §1

| Structure (SMILES) | EC50 (Mus musculus [4]) [nM] | ED50 (Cavia porcellus [1]) [µmol/kg] | Max reversal (Cavia porcellus [2]) [%] | Max reversal (Mus musculus [3]) [%] | Max reversal (Mus musculus [5]) [%] | Max reversal (Cavia porcellus [6]) [%] |
| --- | --- | --- | --- | --- | --- | --- |
| O=S(=O)([O-])CCSCC1O[C@@H]2O[C@@H]3C(CSCCS(=O)(=O)[O-])O[C@H](O[C@@H]4C(CSCCS(=O)(=O)[O-])O[C@H](O[C@@H]5C(CSCCS(=O)(=O)[O-])O[C@H](O[C@@H]6C(CSCCS(=O)(=O)[O-])O[C@H](O[C@@H]7C(CSCCS(=O)(=O)[O-])O[C@H](O[C@@H]8C(CSCCS(=O)(=O)[O-])O[C@H](O[C@@H]9C(CSCCS(=O)(=O)[O-])O[C@H](O[C@H]1C(O)C2O)C(O)C9O)C(O)C8O)C(O)C7O)C(O)C6O)C(O)C5O)C(O)C4O)C(O)C3O.[Na+].[Na+].[Na+].[Na+].[Na+].[Na+].[Na+].[Na+] (stereo not given in full) | 3600 | 0.05 | 92.8 | 95.6 |  |  |
| O=C([O-])CCCCSCC1O[C@@H]2O[C@@H]3C(CSCCCCC(=O)[O-])O[C@H](O[C@@H]4C(CSCCCCC(=O)[O-])O[C@H](O[C@@H]5C(CSCCCCC(=O)[O-])O[C@H](O[C@@H]6C(CSCCCCC(=O)[O-])O[C@H](O[C@@H]7C(CSCCCCC(=O)[O-])O[C@H](O[C@@H]8C(CSCCCCC(=O)[O-])O[C@H](O[C@@H]9C(CSCCCCC(=O)[O-])O[C@H](O[C@H]1C(O)C2O)C(O)C9O)C(O)C8O)C(O)C7O)C(O)C6O)C(O)C5O)C(O)C4O)C(O)C3O.[Na+].[Na+].[Na+].[Na+].[Na+].[Na+].[Na+].[Na+] (stereo not given in full) | 1800 | 0.07 |  |  | 98.9 | 99 |
| O=C([O-])CCCSCC1O[C@@H]2O[C@@H]3C(CSCCCC(=O)[O-])O[C@H](O[C@@H]4C(CSCCCC(=O)[O-])O[C@H](O[C@@H]5C(CSCCCC(=O)[O-])O[C@H](O[C@@H]6C(CSCCCC(=O)[O-])O[C@H](O[C@@H]7C(CSCCCC(=O)[O-])O[C@H](O[C@@H]8C(CSCCCC(=O)[O-])O[C@H](O[C@@H]9C(CSCCCC(=O)[O-])O[C@H](O[C@H]1C(O)C2O)C(O)C9O)C(O)C8O)C(O)C7O)C(O)C6O)C(O)C5O)C(O)C4O)C(O)C3O.[Na+].[Na+].[Na+].[Na+].[Na+].[Na+].[Na+].[Na+] (stereo not given in full) | 1400 | 0.06 |  | 98.5 |  | 93.4 |

Further lines, with some results ahead:

| EC50 (Mus musculus [4]) [nM] | Structure (SMILES) | ED50 (Cavia porcellus [1]) [µmol/kg] | Max reversal (Cavia porcellus [2]) [%] | Max reversal (Mus musculus [3]) [%] | Max reversal (Mus musculus [5]) [%] | Max reversal (Cavia porcellus [6]) [%] |
| --- | --- | --- | --- | --- | --- | --- |
| 1200 | O=C([O-])CSCC1O[C@@H]2O[C@@H]3C(CSCC(=O)[O-])O[C@H](O[C@@H]4C(CSCC(=O)[O-])O[C@H](O[C@@H]5C(CSCC(=O)[O-])O[C@H](O[C@@H]6C(CSCC(=O)[O-])O[C@H](O[C@@H]7C(CSCC(=O)[O-])O[C@H](O[C@@H]8C(CSCC(=O)[O-])O[C@H](O[C@@H]9C(CSCC(=O)[O-])O[C@H](O[C@H]1C(O)C2O)C(O)C9O)C(O)C8O)C(O)C7O)C(O)C6O)C(O)C5O)C(O)C4O)C(O)C3O.[Na+].[Na+].[Na+].[Na+].[Na+].[Na+].[Na+].[Na+] (stereo not given in full) | 0.1 | 103.3 | 93.8 |  |  |
| 100 | O=C([O-])c1ccccc1C(=O)NCCSCC1O[C@@H]2O[C@@H]3C(CSCCNC(=O)c4ccccc4C(=O)[O-])O[C@H](O[C@@H]4C(CSCCNC(=O)c5ccccc5C(=O)[O-])O[C@H](O[C@@H]5C(CSCCNC(=O)c6ccccc6C(=O)[O-])O[C@H](O[C@@H]6C(CSCCNC(=O)c7ccccc7C(=O)[O-])O[C@H](O[C@@H]7C(CSCCNC(=O)c8ccccc8C(=O)[O-])O[C@H](O[C@@H]8C(CSCCNC(=O)c9ccccc9C(=O)[O-])O[C@H](O[C@@H]9C(CSCCNC(=O)c%10ccccc%10C(=O)[O-])O[C@H](O[C@H]1C(O)C2O)C(O)C9O)C(O)C8O)C(O)C7O)C(O)C6O)C(O)C5O)C(O)C4O)C(O)C3O.[Na+].[Na+].[Na+].[Na+].[Na+].[Na+].[Na+].[Na+] (stereo not given in full) | 0.09 | 94.5 |  | 88.3 |  |
